Here are results for 5 compounds from ChEMBL document CHEMBL1144720, “Diarylheptanoids and a monoterpenoid from the rhizomes of Zingiber officinale: antioxidant and cytoprotective properties” (J Nat Prod, 2008).

One may read the IC50 as the concentration that gives 50% inhibition.

In data set [1] the test system is Hepatocyte. The data set can be described thus: Cytotoxicity against rat hepatocytes upto 100 uM after 48 hrs. In kind it is cell-based. A digest of the protocol:
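Primary cultured rat hepatocytes incubated with compounds up to 100 µM for 48 h to check cytotoxicity.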

Data set [2] has as its system KB. The data set is described as follows: Cytotoxicity against human KB cells after 3 to 5 days by MTT assay. In kind it is functional, cell-based. On the technique in general: Tetrazolium assays rely on reduction of a dye to a coloured formazan, in cell work by metabolically active cells.
For data set [3], the system named is Liver. The data set can be described thus: Antioxidant activity in BALB/c mouse liver microsomes assessed as complete inhibition of free radical-induced lipid peroxidation at 40 uM after 60 mins. The data set is classed as functional. The note with it: Microsome. A digest of the protocol: (§1)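 Mouse liver microsomes subjected to free radical-induced lipid peroxidation; formation of lipid peroxides measured with compounds over a concentration range, IC50 derived; mean ± SEM, n = 4.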
On the technique in general: Liver microsomes are a subcellular fraction often used to study metabolism.

Data set [4] concerns Liver. The data set can be described thus: Antioxidant activity in BALB/c mouse liver microsomes assessed as inhibition of free radical-induced lipid peroxidation after 60 mins. In kind it is functional, Microsome. Particulars: 1 h. Put shortly:
as §1

A short description of data set [5]: Antioxidant activity assessed as superoxide radical anion scavenging activity. In kind it is functional. A digest of the protocol:
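In vitro superoxide scavenging: superoxide generated by phenazine methosulfate–NADH system, detected as reduced nitroblue tetrazolium absorbance at 560 nm; dose–response used to derive IC50.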

The test system of data set [6] is Hepatocyte. The data set is described as follows: Antioxidant activity against tert-butyl hydroperoxide-induced oxidative stress in Sprague-Dawley rat hepatocytes at 100 uM after 24 hrs by lactate dehydrogenase assay. In kind it is functional, cell-based. Put shortly: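 Primary rat hepatocyte cultures pretreated with compounds for 24 h, compounds removed, then exposed to tert-butyl hydroperoxide; cell damage read as lactate dehydrogenase leakage into culture medium; mean ± SEM, n = 4.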

For data set [7], the system named is Liver. The data set is described as follows: Antioxidant activity in BALB/c mouse liver microsomes assessed as complete inhibition of free radical-induced lipid peroxidation at 20 uM after 60 mins. The data set is classed as functional. Particulars: Microsome. A digest of the protocol:
as §1

SMILES strings stand for the structures. The source made the active and inactive calls. The calls are words filed in the database; no cut-off is given here.

In the case of `COc1cc(CCC(=O)CC(O)CCc2cc(O)c(O)c(OC)c2)ccc1O` (stereo not given), the Activity result in data set [1] is “Non-toxic”; in data set [2] it was “Not toxic”.
The matching figures for `COc1cc(CCC(O)CC(=O)CCc2cc(O)c(O)c(OC)c2)ccc1O` (stereo not given): “Non-toxic” and “Not toxic”.
On to `COc1cc([C@@H]2C[C@@H](O)C[C@H](CCc3ccc(O)c(O)c3)O2)cc(O)c1O`, for which the outcome in data set [3] and in data set [6] was Active. For the same compound, the Activity entry is “Non-toxic” in data set [1] and “Not toxic” in data set [2]. The IC50 in data set [4] worked out at 21.9 µM; in data set [5], 39.9 µM.
For `COc1cc([C@@H]2C[C@H](O)C[C@H](CCc3ccc(O)cc3)O2)cc(O)c1O`, the outcome in data set [3] and in data set [6] was Active. The figures for the IC50 in data set [4] and in data set [5] were 27.9 µM and 48.1 µM, respectively.
As to `COc1cc(CCC(=O)CC(O)CCc2ccc(O)c(O)c2)ccc1O` (stereo not given), the Activity result in data set [1] is “Non-toxic”; in data set [2], “Not toxic”. Further, the outcome in data set [7] and in data set [6] was Active. Further, the half-inhibitory concentration (IC50) came out at 17.1 µM in data set [4] and 36.4 µM in data set [5].
